Measurements collected from several papers.
Cell line: THP-1

SMILES	assay	conditions	IC50
O=[N+]([O-])c1c[nH]nc1-c1nc(-c2ccc(Oc3ccc(I)cc3)cc2)no1	cell growth or viability, LDH	24 h	> 50 µg/mL
CNCC(O)c1ccc(O)c(O)c1 (racemic)	TNF-α release, inhibitor	17 h, LPS-stimulated	150 nM
Nc1ncc(-c2cnn(C3CCNCC3)c2)cc1-c1nnc(CC2CC2)o1	cell growth or viability, trypan blue	72 h	163 nM
CCn1c(-c2nnc(NC(=O)c3cc4c([nH]c5ccccc54)c(-c4cc(OC)c(OC)c(OC)c4)n3)s2)cc2ccccc21	cell growth or viability, MTT	72 h	40200 nM
COc1cc(/C=C/C(=O)CC(=O)/C=C/c2ccc(O)c(OC)c2)ccc1O	cell growth or viability, MTT	48 h	24 µg/mL
C=C1C(=O)O[C@H]2[C@H]1CC/C(C)=C/CC[C@@]1(C)O[C@@H]21	TNF-α release, inhibitor	17 h, LPS-stimulated	1300 nM
COc1cccc2c1C(=O)c1c(O)c3c(c(O)c1C2=O)C[C@@](O)(C(=O)CO)C[C@@H]3O[C@H]1C[C@H](N)[C@H](O)[C@H](C)O1	cell growth or viability, MTT	48 h	2.7 µg/mL
CC[C@@H](C)[C@H](N)C(=O)N1Cc2ccccc2C1	cell growth or viability, ATP luminescence		1700 nM
CCn1c(-c2nnc(NC(=O)c3cc4c([nH]c5ccccc54)c(-c4ccc(OC)cc4)n3)s2)cc2ccccc21	cell growth or viability, MTT	72 h	48600 nM
NC[C@H](O)c1ccc(O)c(O)c1	TNF-α release, inhibitor	17 h, LPS-stimulated	100 nM
COc1ccc(-c2nc(C(=O)Nc3nnc(-c4cc5ccccc5n4C)s3)cc3c2[nH]c2ccccc23)cc1	cell growth or viability, MTT	72 h	14400 nM
NCCc1c[nH]cn1	TNF-α release, inhibitor, ELISA	17 h, LPS-stimulated	710 nM
Cc1cnc(-c2ccc(-c3ccc(NC(=O)Nc4c(F)cc(F)cc4F)cc3F)c3c2C(=O)NC3)[nH]1	cell growth or viability		3.88 nM
CC(C)NC[C@@H](O)c1ccc(O)c(O)c1	TNF-α release, inhibitor	17 h, LPS-stimulated	71 nM
O=C(Nc1nnc(-c2cc3ccccc3[nH]2)s1)c1cc2c([nH]c3ccccc32)c(-c2ccc(Cl)cc2)n1	cell growth or viability, MTT	72 h	4380 nM
N[C@@H](CC(=O)N1CCN(C(c2ccc(F)cc2)c2ccc(F)cc2)CC1)C(=O)N1Cc2ccccc2C1	cell growth or viability, ATP luminescence	48 h	2740 nM
COc1cc(-c2nc(C(=O)Nc3nnc(-c4cc5ccccc5n4C)s3)cc3c2[nH]c2ccccc23)cc(OC)c1OC	cell growth or viability, MTT	72 h	8780 nM
C#CCSc1nc(Sc2nnnn2-c2ccccc2)c2nnn(Cc3ccc(OC)cc3)c2n1	cell growth or viability, MTS	6 days	2520 nM
CC(CCc1ccc(O)cc1)NCCc1ccc(O)c(O)c1 (centres unmarked)	TNF-α release, inhibitor	17 h, LPS-stimulated	510 nM
O=C(Nc1nnc(-c2cc3ccccc3[nH]2)s1)c1cc2c([nH]c3ccccc32)c(-c2ccc(F)cc2)n1	cell growth or viability, MTT	72 h	6110 nM
